M5 PAM – potentiates acetylcholine response at human M5 receptor. activation, % at 3 µM. CHO-K1 hM5, Fluo-8 calcium, ACh EC20 PAM; 0% = ACh EC20, 100% = ACh EC100. P08912. hit rate 0.3% among 360,000;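 active = activation above the run cutoff, the mean activation of all test compounds plus 3 SD, cut at about 18% in these data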
Target sequence (P08912 whole entry, looked up): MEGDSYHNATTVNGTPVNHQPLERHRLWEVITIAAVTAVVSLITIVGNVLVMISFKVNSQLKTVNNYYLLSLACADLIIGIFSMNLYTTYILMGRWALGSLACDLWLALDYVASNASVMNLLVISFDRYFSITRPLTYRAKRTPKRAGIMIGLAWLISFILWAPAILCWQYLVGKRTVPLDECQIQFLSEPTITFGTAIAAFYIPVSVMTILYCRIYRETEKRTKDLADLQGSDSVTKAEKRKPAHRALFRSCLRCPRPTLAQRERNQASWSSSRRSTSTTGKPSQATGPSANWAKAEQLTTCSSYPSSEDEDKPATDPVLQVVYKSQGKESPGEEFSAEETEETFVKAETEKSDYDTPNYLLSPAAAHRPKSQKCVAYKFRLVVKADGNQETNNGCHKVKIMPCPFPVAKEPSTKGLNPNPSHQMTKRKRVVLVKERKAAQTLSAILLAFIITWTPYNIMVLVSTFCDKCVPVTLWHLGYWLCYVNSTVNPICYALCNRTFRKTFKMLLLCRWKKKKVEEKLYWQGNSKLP
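system = human M5 receptor in CHO-K1 cells | compound = one concentration, 3 µM final (nominal) | schedule = Post-acetylcholine fluorescence recording 140 s | signal = Fluo-8 calcium dye fluorescence, kinetic read | benchmarks = low control EC20 acetylcholine (0%), high control EC100 acetylcholine (100%) | repeats = singlicate, one well per test compound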
M4 antag – blocks acetylcholine activation of human M4 receptor | CHO-hM4 cells, ACh EC80, Fluo-8 calcium fluorescence | inhibition, % at 3 µM | hit rate 0.73% among 360,000 | P08173 | AID 624125;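 active = inhibition above its plate's cutoff, the mean inhibition of sample wells plus 3 SD, cut at about 27% in these data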;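 also: 0% = acetylcholine EC80 with DMSO and 100% = DMSO without agonist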
CHRM4 agonist – CHRM4 agonism in calcium assay; activation, % at 3 µM; hit rate 0.14% among 360,000; CHO-K1 hM4/Gqi5, Fluo-8 calcium fluorescence; vehicle 0%, full acetylcholine response 100%;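 active = activation above the run mean over all test wells plus 3 SD, cut at about 32% in these data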;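 also: peak over basal fluorescence ratio per well then scaled between controls; 0% = DMSO wells and 100% = acetylcholine at EC100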
CHRM5 antagonist – blocks acetylcholine activation of human M5 receptor | CHO-hM5 cells, Fluo-8 calcium fluorescence, ACh EC80 | inhibition, % at 3 µM | hit rate 0.59% among 360,000 | AID 624040;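 active = inhibition above a per-plate cutoff, the mean of that plate's test compounds plus 3 SD, cut at about 27% in these data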;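 also: 0% = acetylcholine EC80 with DMSO and 100% = DMSO without agonist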
CHRM5 agonist – CHRM5 agonism in calcium assay. P08912. CHO-K1 hM5 cells, Fluo-8 calcium fluorescence; 0% DMSO wells, 100% maximal acetylcholine response. activation, % at 3 µM. hit rate 0.19% among 360,000. AID 624037;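 active = activation above the run's mean over test compounds plus 3 SD, cut at about 23% in these data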;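 also: signal is peak over basal fluorescence ratio across the kinetic read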
CHRM4 PAM – positive allosteric modulators of human muscarinic M4 receptor; P08173; CHO-K1 hM4/Gqi5, Fluo-8 calcium fluorescence, ACh EC20; 0% = ACh EC20, 100% = maximal ACh; activation, % at 3 µM; hit rate 0.4% among 360,000; AID 624126;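 active = activation above its plate's cutoff, the mean activation of sample wells plus 3 SD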
Starred values were filed as active, the others as inactive. Only some compounds are listed: those with a hit (about 1.9% of all), similar ones and a draw of the others.

How did Cc1cc(C)cc(OCC(O)Cn2nc(C)cc2C)c1 (stereo not drawn) do in these assays?
M5 PAM: -1; M4 antag: -1; CHRM4 agonist: 0; CHRM5 antagonist: 8; CHRM5 agonist: -1; CHRM4 PAM: 1

What do the screens show for `Cc1nnc(NC(=O)c2sc3nc(-c4cccs4)cc(C(F)(F)F)c3c2N)s1`?
M5 PAM: -7; M4 antag: 7; CHRM4 agonist: 34*; CHRM5 antagonist: 15; CHRM5 agonist: 12; CHRM4 PAM: -12

Results for C[C@@H]1CN([C@H](C)CO)C(=O)CCCn2nncc2CO[C@H]1CN(C)S(=O)(=O)c1ccc2c(c1)OCCCO2 ?
M5 PAM: -7; M4 antag: -13; CHRM4 agonist: 0; CHRM5 antagonist: 5; CHRM5 agonist: 1; CHRM4 PAM: 2

How did O=C(c1cc(=O)[nH]c2ccccc12)N1CCN(S(=O)(=O)c2ccc(Cl)cc2)CC1 do in these assays?
M5 PAM: -29; M4 antag: 10; CHRM4 agonist: 30; CHRM5 antagonist: 27*; CHRM5 agonist: 4; CHRM4 PAM: -6

Results for O=C1c2ccccc2C(Nc2cccnc2)N1Cc1ccccc1 (stereo not drawn) ?
M5 PAM: -12; M4 antag: 29*; CHRM4 agonist: 14; CHRM5 antagonist: 5; CHRM5 agonist: 0; CHRM4 PAM: -15

Results for Cc1ccccc1-n1c(SCC(=O)N2CCCC2)nnc1-c1ccccn1 ?
M5 PAM: 19*; M4 antag: -4; CHRM4 agonist: 1; CHRM5 antagonist: -21; CHRM5 agonist: 2; CHRM4 PAM: 6

Results for CC(Oc1ccc2c(-c3ccccc3)cc(=O)oc2c1)C(=O)N1CCOCC1 (stereo not drawn) ?
M5 PAM: -6; M4 antag: 8; CHRM4 agonist: 2; CHRM5 antagonist: 10; CHRM5 agonist: 1; CHRM4 PAM: -3

What do the screens show for `O=C(COc1ccccc1[N+](=O)[O-])Nc1cccc(C(=O)Nc2ccccc2C(=O)O)c1`?
M5 PAM: 7; M4 antag: -4; CHRM4 agonist: -2; CHRM5 antagonist: -18; CHRM5 agonist: 0; CHRM4 PAM: 8

Results for COCCN(C(=O)CCl)C(C(=O)NC1CCCCC1)c1ccccc1C (stereo not drawn) ?
M5 PAM: 1; M4 antag: 14; CHRM4 agonist: -1; CHRM5 antagonist: -1; CHRM5 agonist: -3; CHRM4 PAM: -12

Results for Cc1ccc(Cn2nnc3c(=O)n(Cc4cc(C)ccc4C)cnc32)cc1 ?
M5 PAM: -2; M4 antag: -1; CHRM4 agonist: 2; CHRM5 antagonist: -5; CHRM5 agonist: 2; CHRM4 PAM: 1

Results for CCN1C(=S)N[C@@H](c2ccccc2)C(C(=O)OC)=C1C ?
M5 PAM: -5; M4 antag: 7; CHRM4 agonist: 0; CHRM5 antagonist: 12; CHRM5 agonist: -7; CHRM4 PAM: 3

Results for CC(OC(=O)/C(C#N)=C/c1ccc(N(C)C)cc1)C(=O)N(C)Cc1ccccc1 (stereo not drawn) ?
M5 PAM: -11; M4 antag: 6; CHRM4 agonist: 19; CHRM5 antagonist: 12; CHRM5 agonist: 32*; CHRM4 PAM: -13

Results for Cc1ccc(NC(=O)COc2ccccc2[N+](=O)[O-])nc1 ?
M5 PAM: 5; M4 antag: -4; CHRM4 agonist: 2; CHRM5 antagonist: -5; CHRM5 agonist: 2; CHRM4 PAM: 1

What do the screens show for `O=C(c1ccc(F)cc1)N1CCN2C(=O)c3ccccc3C12c1ccccc1` (stereo not drawn)?
M5 PAM: -35; M4 antag: 6; CHRM4 agonist: 18; CHRM5 antagonist: 34*; CHRM5 agonist: -15; CHRM4 PAM: -24

Results for CCCC(=O)Nc1ccc(S(=O)(=O)N2CCOCC2)cc1 ?
M5 PAM: 1; M4 antag: -3; CHRM4 agonist: 1; CHRM5 antagonist: -4; CHRM5 agonist: 0; CHRM4 PAM: 9

How did COc1ccccc1C(CNC(=O)c1cccc(S(=O)(=O)Nc2ccc(C)cc2)c1)N1CCCC1 (stereo not drawn) do in these assays?
M5 PAM: -33; M4 antag: 19; CHRM4 agonist: 2; CHRM5 antagonist: 28*; CHRM5 agonist: -10; CHRM4 PAM: -9

What do the screens show for `O=C(Cn1nnc(-c2ccc(CN3CCOCC3)cc2)n1)N(c1ccccc1)c1ccccc1`?
M5 PAM: 23*; M4 antag: 5; CHRM4 agonist: 1; CHRM5 antagonist: 2; CHRM5 agonist: 1; CHRM4 PAM: 7

How did CCn1c(N)c(C(=O)NCCOC)sc1=S do in these assays?
M5 PAM: -1; M4 antag: -8; CHRM4 agonist: 2; CHRM5 antagonist: -4; CHRM5 agonist: -1; CHRM4 PAM: 17

What do the screens show for `CCOc1ccc(/C=N/OCC(=O)Nc2ccc3c(c2)OCO3)cc1`?
M5 PAM: 0; M4 antag: -8; CHRM4 agonist: 5; CHRM5 antagonist: 3; CHRM5 agonist: 1; CHRM4 PAM: 0

What do the screens show for `COc1cc(NC(=O)Cc2ccc([N+](=O)[O-])cc2)c(C(=O)O)cc1OC`?
M5 PAM: 6; M4 antag: -13; CHRM4 agonist: 0; CHRM5 antagonist: -17; CHRM5 agonist: -3; CHRM4 PAM: 1

How did COc1ccc(CNC(=O)c2sc(=O)n(Cc3ccc(-c4ccccc4)cc3)c2C)cc1OC do in these assays?
M5 PAM: -24; M4 antag: -1; CHRM4 agonist: 21; CHRM5 antagonist: 30*; CHRM5 agonist: 8; CHRM4 PAM: -4

How did O=C(c1ccc(=O)oc1)N1CCN(C(c2ccccc2)c2ccccc2)CC1 do in these assays?
M5 PAM: -23; M4 antag: 43*; CHRM4 agonist: 3; CHRM5 antagonist: 36*; CHRM5 agonist: -7; CHRM4 PAM: -14

Results for CC(C)N(Cc1nccn1C)C(=O)c1cc(COc2ccc(F)cc2Cl)on1 ?
M5 PAM: -9; M4 antag: 0; CHRM4 agonist: 4; CHRM5 antagonist: 31*; CHRM5 agonist: -5; CHRM4 PAM: -7

What do the screens show for `COC(=O)c1ccc(S(=O)(=O)N2CCCN(Cc3ccccc3)CC2)n1C`?
M5 PAM: 0; M4 antag: -8; CHRM4 agonist: 2; CHRM5 antagonist: 4; CHRM5 agonist: -6; CHRM4 PAM: -6

What do the screens show for `CC(C)n1cc(/C(N)=N/O)c(=O)n(Cc2ccccc2)c1=O`?
M5 PAM: 39*; M4 antag: 22; CHRM4 agonist: 6; CHRM5 antagonist: 16; CHRM5 agonist: 4; CHRM4 PAM: 13*

Results for CCOC(=O)/C(C#N)=C/C1=C(N2CCCC2)CC(C)(C)OC1 ?
M5 PAM: 2; M4 antag: 1; CHRM4 agonist: 0; CHRM5 antagonist: -3; CHRM5 agonist: -1; CHRM4 PAM: -1

Source: PubChem BioAssay (The Scripps Research Institute Molecular Screening Center)
